Assay outcomes from PubChem BioAssay.
Hits are enriched below; roughly 1.8% of the tested compounds scored in any of these assays.
TDP2 inh – human TDP2 enzyme inhibitors, primary screen, biochemical, epi absorbance, recombinant enzyme | Tyrosyl-DNA phosphodiesterase 2 (Homo sapiens), O95551 | T5PNP hydrolysis, p-nitrophenol absorbance 415 nm | inhibition, % at 12.8 µM | actives 0.34% (n = 370,000) | AID 720702, 2013;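 active = inhibition above the mean of all tested compounds plus 3 SD, set per campaign, cut at about 25% in these data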;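 also: 0% = DMSO with enzyme and 100% = buffer with substrate but no TDP2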
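System – recombinant human TDP2 · Amount – 120 nM TDP2 per well · Buffer or medium – Mg2+-containing Tris-HCl buffer, pH 7.5 · Reagent – T5PNP substrate, 5 mM · Dosing – 12.8 µM single point, 1% DMSO · Incubation – 2 h at 37 °C · Measured by – epi absorbance · Read-out basis – percent inhibition · Benchmarks – high control without enzyme, low control DMSO plus TDP2 · Repeats – singlicate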
CTSL1 counter – Fasciola hepatica cathepsin L1 inhibitors, primary screen, counter-screen for PFM18AAP inhibitor project, biochemical, QFRET, fluorogenic peptide substrate; recombinant F. hepatica cathepsin L1, Z-Leu-Arg-MCA fluorescence; actives 0.49% (n = 300,000); inhibition, % at 5.96 µM;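 active = inhibition above the mean of all tested compounds plus 3 SD, set per screening campaign, cut at about 17% in these data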;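 also: 0% = plate median of test compound wells and 100% = 1 µM Z-Phe-Ala-diazomethylketone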
GSTO1 inh – inhibitors of recombinant GSTO1, primary screen, counter-screen for RBBP9 inhibitor project, biochemical, fluorescence polarization. Glutathione S-transferase omega-1 (Homo sapiens), P78417. activity-based probe fluorescence polarization. inhibition, % at 5.96 µM. actives 1.1% (n = 300,000). AID 1974, 2009;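 active = inhibition above the campaign mean inhibition plus 3 SD, cut at about 35% in these data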;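 also: 0% = GSTO1-1 with DMSO and 100% = wells lacking GSTO1-1 enzyme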
PAD4 FP inh – human PAD4 inhibitors, primary screen, biochemical, fluorescence polarization, 1536-well format; AID 485272, 2010; actives 0.41% (n = 330,000); Protein-arginine deiminase type-4 (Homo sapiens), Q9UM07; recombinant PAD4, RCA probe fluorescence polarization; inhibition, % at 6.36 µM;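 active = percent inhibition above a cutoff equal to the mean of all tested compounds plus 3 SD, cut at about 15% in these data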;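 also: 0% = PAD4 with RCA probe and DMSO and 100% = probe without PAD4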
Apaf-1 inh – inhibitors of human Apaf-1 apoptosome, primary screen, biochemical, DEVD-Rh110 fluorescence, uHTS | reconstituted apoptosome caspase-3 activity | inhibition, % at 20 µM | actives 0.71% (n = 330,000) | AID 489030, 2010; active = inhibition of at least 40% at 20 µM;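 also: plate controls were DMSO wells for no effect and DEVD-CHO caspase inhibitor wells for full effect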
Target sequence (O14727 whole entry, looked up): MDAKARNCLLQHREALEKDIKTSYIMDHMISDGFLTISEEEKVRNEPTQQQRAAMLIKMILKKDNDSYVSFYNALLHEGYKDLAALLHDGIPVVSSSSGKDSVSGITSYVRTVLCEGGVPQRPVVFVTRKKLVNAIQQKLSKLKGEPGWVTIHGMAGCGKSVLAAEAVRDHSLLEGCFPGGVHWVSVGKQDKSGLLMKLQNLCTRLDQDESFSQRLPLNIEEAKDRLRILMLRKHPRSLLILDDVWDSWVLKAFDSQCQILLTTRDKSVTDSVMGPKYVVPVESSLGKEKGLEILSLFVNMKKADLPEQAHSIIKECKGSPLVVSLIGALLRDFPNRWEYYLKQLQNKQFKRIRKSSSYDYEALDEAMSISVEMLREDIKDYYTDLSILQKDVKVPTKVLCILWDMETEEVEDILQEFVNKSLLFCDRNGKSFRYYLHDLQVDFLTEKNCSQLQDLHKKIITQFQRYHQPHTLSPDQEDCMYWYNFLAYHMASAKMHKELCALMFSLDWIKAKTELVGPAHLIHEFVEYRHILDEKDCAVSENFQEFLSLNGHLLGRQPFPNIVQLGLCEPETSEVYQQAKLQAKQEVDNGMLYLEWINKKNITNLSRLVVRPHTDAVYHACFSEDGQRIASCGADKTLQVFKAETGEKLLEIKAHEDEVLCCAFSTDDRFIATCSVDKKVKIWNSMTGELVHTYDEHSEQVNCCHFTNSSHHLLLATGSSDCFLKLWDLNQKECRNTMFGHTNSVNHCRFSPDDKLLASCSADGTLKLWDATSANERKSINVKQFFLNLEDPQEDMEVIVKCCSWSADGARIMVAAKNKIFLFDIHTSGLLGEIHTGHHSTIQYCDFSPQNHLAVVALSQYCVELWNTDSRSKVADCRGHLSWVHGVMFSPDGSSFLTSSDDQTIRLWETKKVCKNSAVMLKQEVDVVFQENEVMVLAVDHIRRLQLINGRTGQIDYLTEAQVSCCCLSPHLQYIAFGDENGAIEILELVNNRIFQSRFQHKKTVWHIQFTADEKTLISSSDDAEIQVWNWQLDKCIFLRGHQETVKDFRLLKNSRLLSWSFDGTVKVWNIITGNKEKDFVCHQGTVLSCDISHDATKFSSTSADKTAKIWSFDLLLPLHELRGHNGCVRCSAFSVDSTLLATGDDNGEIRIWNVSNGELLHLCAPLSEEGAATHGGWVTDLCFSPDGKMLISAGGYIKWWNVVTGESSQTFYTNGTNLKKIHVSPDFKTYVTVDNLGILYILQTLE
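System – cell-free apoptosome with Apaf-1, procaspase-3 and caspase-9 · Buffer or medium – pH 7.5 Hepes buffer with CHAPS, BSA, DTT · Also added – cytochrome c with DEVD-Rh110 · Times – 30 min compound preincubation, 50 min activation, room temperature · Technique – Rh110 fluorescence intensity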
GSTO1 confirm – GSTO1 inhibitor hit confirmation, counter-screen for RBBP9 inhibitor project, biochemical, fluorescence polarization, triplicate; shares compounds with GSTO1 inh; recombinant GSTO1, probe fluorescence polarization; inhibition, % at 5.96 µM; actives 54% (n = 2,400); AID 2176, 2009;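 active = inhibition above the primary screen's cutoff, its mean inhibition plus 3 SD, cut at about 35% in these data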;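 also: loss of polarization as inhibitors block binding of rhodamine sulfonate ester activity probe; 0% = GSTO1 with DMSO and 100% = wells lacking GSTO1 enzyme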
PAD4 confirm – human PAD4 inhibitors, confirmation, biochemical, fluorescence polarization. shares compounds with PAD4 FP inh. recombinant PAD4, RCA probe fluorescence polarization. inhibition, % at 6.36 µM. actives 28% (n = 1,200). AID 488796, 2010;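 active = mean inhibition across replicates above the hit cutoff set by the earlier primary screen, cut at about 15% in these data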;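 also: inhibitors block active-site labeling by the probe so polarization falls; 0% = PAD4 with probe and DMSO and 100% = probe without PAD4 enzyme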
Apaf-1 inh conf2 – Apaf-1 inhibitors, single-dose retest, confirmation, biochemical, fluorescence, DEVD-Rh110, 20 µM. shares compounds with Apaf-1 inh. reconstituted apoptosome, caspase-3 DEVD-Rh110 fluorescence. inhibition, % at 20 µM. actives 25% (n = 1,800);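 active = mean inhibition of at least 40% at 20 µM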;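 also: plate controls were DMSO wells for no effect and DEVD-CHO caspase inhibitor control wells for full effect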
Rh110 interf inh – Rh110 fluorescence interference by putative Apaf-1 inhibitors, confirmation, artefact control for Apaf-1 inhibitor project, biochemical, 20 µM | shares compounds with Apaf-1 inh | 1,800 tested, under 10 active | AID 504615, 2011 | activation (fluorescence interference), % at 20 µM | quenched caspase reaction;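 active = signal rise of 40% or more at 20 µM, treated as a fluorescence artifact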
Apaf1 inh interf – fluorescence interference of Apaf-1 inhibitor hits, dose response, artefact control for Apaf-1 inhibitor project | IC50, µM | fluorescence interference counterscreen, Apaf-1 assay format | 460 tested, under 10 active | shares compounds with Apaf-1 inh; call rule not given here
TDP2 inh conf – human TDP2 enzyme inhibitors, retest, confirmation, biochemical, epi absorbance, recombinant enzyme | shares compounds with TDP2 inh | absorbance read-out | inhibition, % at 12.8 µM | actives 22% (n = 1,100) | AID 743263, 2014; in the data active = inhibition above about 25%;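 also: 0% = vehicle with enzyme and 100% = no enzyme buffer only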
Numbers without * were called inactive.

`COC(=O)CCC(=O)OC1(C)C(=O)C=C2C=C(C3CC3)N(C3CC3)C=C2C1=O` (stereo not given) gave TDP2 inh 38*, CTSL1 counter 2, GSTO1 inh 52*, PAD4 FP inh 25*, Apaf-1 inh 54*, GSTO1 confirm 20, PAD4 confirm -5, Apaf-1 inh conf2 37, Rh110 interf inh -2 and TDP2 inh conf 10.
`CCCOc1ccc(N)cc1N` gave TDP2 inh 29*, CTSL1 counter 3, GSTO1 inh 78*, PAD4 FP inh 49*, Apaf-1 inh 91*, GSTO1 confirm -14 and TDP2 inh conf 22.
`O=C(OC12CCCN(C1)/C(=C/c1cccc(Cl)c1)C2)C1CCCC1` (stereo not given) gave TDP2 inh 4.
Cc1ccccc1NC1=C/C(=N\S(=O)(=O)c2ccc(C(=O)O)cc2)c2ccccc2C1=O was read as TDP2 inh 81*, CTSL1 counter 104*, GSTO1 inh 90*, PAD4 FP inh 71*, Apaf-1 inh 97*, GSTO1 confirm 93*, PAD4 confirm 58*, Apaf-1 inh conf2 98*, Rh110 interf inh 3, Apaf1 inh interf >100 and TDP2 inh conf 75*.
For COC(=O)[C@]12C[C@H](CC(=O)NCc3ccccc3)C(=O)N(Cc3ccccc3)C1=C[C@H](C1CCCC1)O[C@@H]2C the results were TDP2 inh 2.
Screening O=C(NCC1CCN(C(=O)C(=O)c2cc3ccccc3o2)CC1)c1ccc2c(c1)OCC2 returned TDP2 inh 3.
COc1cc(/C=C/c2[nH]c(=O)[nH]c(=O)c2[N+](=O)[O-])cc([N+](=O)[O-])c1O was read as TDP2 inh 31*, CTSL1 counter 4, GSTO1 inh 53*, PAD4 FP inh 0, Apaf-1 inh 10, GSTO1 confirm 68* and TDP2 inh conf 11.
`COc1cccc(N(C(=O)c2snc(C(N)=O)c2N)C(C(=O)NCC2CCCO2)c2cccs2)c1` (stereo not given) gave TDP2 inh 18, CTSL1 counter 1, GSTO1 inh -3, PAD4 FP inh -5 and Apaf-1 inh 10.
Cc1cc(=O)oc2cc(NC(=O)c3cccc(S(=O)(=O)N(C)C)c3)ccc12 was read as TDP2 inh 7, CTSL1 counter -3, GSTO1 inh -2, PAD4 FP inh -1 and Apaf-1 inh -9.
Screening O=C(/C=C/c1ccc(O)cc1)c1ccc(NC2=C(N3CCCCC3)C(=O)c3ccccc3C2=O)cc1 returned TDP2 inh 49*, CTSL1 counter 33*, GSTO1 inh 65*, PAD4 FP inh 10, Apaf-1 inh 76*, GSTO1 confirm 51*, Apaf-1 inh conf2 95*, Rh110 interf inh 0, Apaf1 inh interf >100 and TDP2 inh conf 45*.
For Cc1ccc(S(=O)(=O)N(C)CC(=O)Nc2nc3ccccc3s2)cc1 the results were TDP2 inh 10, CTSL1 counter 2, GSTO1 inh 1, PAD4 FP inh 1 and Apaf-1 inh 19.
Screening O=C(NC1(O)C(=O)c2ccccc2C1=O)c1ccc(C(F)(F)F)cc1 returned TDP2 inh 37*, CTSL1 counter 57*, GSTO1 inh 84*, PAD4 FP inh 40*, Apaf-1 inh 96*, GSTO1 confirm 77*, PAD4 confirm 40*, Apaf-1 inh conf2 98*, Rh110 interf inh 13, Apaf1 inh interf >100 and TDP2 inh conf 83*.
For CCOc1cc(/C=C2/C(=O)N(c3ccccc3)N=C2C)ccc1OC(=O)c1ccco1 the results were TDP2 inh 77*, CTSL1 counter -4, GSTO1 inh 65*, PAD4 FP inh 47*, Apaf-1 inh 97*, GSTO1 confirm 9, PAD4 confirm -8, Apaf-1 inh conf2 21, Rh110 interf inh 17 and TDP2 inh conf 29*.
Screening CCn1c(Cc2cccs2)nnc1SCC(=O)Nc1ccc2c(c1)OCCO2 returned TDP2 inh 0.
Screening Cc1ccc(CSCCNS(C)(=O)=O)cc1 returned TDP2 inh -2, CTSL1 counter 2, GSTO1 inh 1, PAD4 FP inh -9 and Apaf-1 inh -1.
CC(CCc1ccccc1)NCc1cccc2ccccc12 (stereo not given) was read as TDP2 inh 5, CTSL1 counter 3, GSTO1 inh 2, PAD4 FP inh 0 and Apaf-1 inh 0.
`CCC(C)CNC(=O)CN1C(=O)C2CCCCN2C(=O)c2ccccc21` (stereo not given) gave TDP2 inh -10.
`CC1(C)C=C2C(=NN(c3ccccc3)C(N)=C2C#N)CO1` gave TDP2 inh 47*, CTSL1 counter 109*, GSTO1 inh 74*, PAD4 FP inh 22*, Apaf-1 inh 47*, GSTO1 confirm 88*, PAD4 confirm 56*, Apaf-1 inh conf2 98*, Rh110 interf inh 4, Apaf1 inh interf >100 and TDP2 inh conf 53*.
O=C1C=C(Nc2ccccc2O)c2ccccc2C1=O was read as TDP2 inh 61*, CTSL1 counter 22*, GSTO1 inh 72*, PAD4 FP inh 65*, Apaf-1 inh 96*, GSTO1 confirm 74*, PAD4 confirm 31*, Apaf-1 inh conf2 93*, Rh110 interf inh 1, Apaf1 inh interf >100 and TDP2 inh conf 54*.
